According to PubChem BioAssay AID623982 (Broad Institute, 2012):
“And” between values parts separate entries of the source, which are not always exact repeats. Identical values can stand only once. The source made the active and inactive calls.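 Rule for the calls: active = compounds cutting fungal growth signal with fitted half-effect dose at most twice the top valid dose; inconclusive = flat curve at 30 to 70% inhibition, or poor fit; inactive = the rest.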

Tested on: not listed separately
Assay: C. albicans CaCi-17 antifungal growth inhibitors – CaCi-17 strain, retest, dry powder, set 3, dose response (AID 623982)
Settings: C. albicans CaCi-17 growth, Alamar Blue fluorescence, 48 h; at 3 µM (top of the series)
In short: (§1)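 Medium: buffered RPMI / Times: 48 h exposure, 37 °C, humidified, static / Detection: Alamar Blue fluorescence, 2 h dye incubation / Evaluation: growth inhibition indicated by fluorescence signal loss / Control set: amphotericin B at 10 µM as positive control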

Q: For `CCOC(=O)N1C(=O)C2(CCCCC2)N(c2ccc(C)cc2)C1=S`, which activity change, negative = inhibition is on record?
A: 100% (inactive) and 85.9% (inactive)

Q: Which activity change, negative = inhibition does the source give for `CCOC(=O)N1C(=O)C2(CCCCC2)N(c2cccc(C)c2)C1=S` here?
A: 70.9% (inactive)

Q: Which activity change, negative = inhibition does the source give for `CCOC(=O)N1C(=O)C2(CCCCC2)N(c2ccccc2)C1=S` here?
A: 104% (inactive)

Q: With `C/C=C/[C@@H]1[C@H]2C[C@@H](C)CC[C@@H]2C(C)=C[C@H]1C(=O)c1c(O)c(-c2ccc(O)cc2)c[nH]c1=O` as the compound, how does the activity change, negative = inhibition read?
A: 54.1% (inactive)

Tested on: C. albicans CaCi-17 growth, Alamar Blue fluorescence, 48 h
Assay: as above
Settings: not given
In short: as §1

Q: For `CC1/C=C/C=C\C=C\C=C\C=C\C=C\C=C\C(O[C@H]2OC(C)C(O)C(N)C2O)CC2OC(O)(CC(O)CC(O)C(O)CCC(O)CC(O)CC(=O)OC(C)C(C)C1O)CC(O)C2C(=O)O` (stereo partly specified), which AC50 is on record?
A: 83.8 nM

Q: With `CCOC(=O)N1C(=O)C2(CCCCC2)N(c2ccc(F)cc2)C1=S` as the compound, how does the AC50 read?
A: 783 nM
